High-throughput results deposited in PubChem by several laboratories.
ROMK primary – ROMK potassium channel modulators, primary screen, cell-based, thallium flux, MLSMR library; 130,000 tested, 2% active; Tet-inducible ROMK, thallium flux fluorescence; actives lie on both sides; ATP-sensitive inward rectifier potassium channel 1 (Homo sapiens), P48048; B-score at 10 µM;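 active = signal ratio slope over the read window, or its plate-corrected B-score, at least 3 SD from the plate mean, either direction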;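 also: B-score of the F/F0 ratio slope over 7 to 12 s after thallium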
Mdm2 ligase inh – MDM2-luciferase reporter signal enhancers, primary screen, MDM2 E3 ligase inhibitor project, cell-based, luminescence, 1536-well. E3 ubiquitin-protein ligase Mdm2 (Homo sapiens), Q00987. cell-based MDM2 ubiquitination luciferase reporter, 2 h; 0 = plate control, 100 = twice control, blank-subtracted. signal enhancement, % at 5 µM. 210,000 tested, 0.11% active. AID 1230, 2008;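 active = signal enhancement of 30% or more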;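 also: luminescence tracks abundance of the self-degrading MDM2-luciferase fusion protein; higher signal means inhibition of MDM2 E3 ligase activity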
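System: stable MDM2–luciferase fusion reporter cells / Input: 2000 cells seeded into each well / Schedule: 4 h settle plus 2 h compound, 37 °C / Compound: single-point 5 µM / Buffer or medium: cells held in DMEM / Benchmarks: control and blank well means / Evaluation: percent signal gain over controls, blank-subtracted / Measured by: luciferase luminescence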
KCC2 mod – KCC2 cotransporter modulators, thallium flux, primary screen, cell-based, HEK293 KCC2, FluoZin-2 fluorescence, MLSMR. 190,000 tested, 2.2% active. B-score of Tl+ flux slope (higher = more flux/activation; lower = inhibition) at 10 µM. AID 1456, 2008. KCC2 cells, thallium flux FluoZin-2 fluorescence. Solute carrier family 12 member 5 (Homo sapiens), Q9H2X9;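 active = thallium flux slope and its plate-corrected score both differing from the plate sample mean at a set confidence after two filtering rounds, in either direction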;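 also: slope of fluorescence scaled to starting intensity during 10 to 20 s after thallium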
p97 inhibitor – inhibitors of human p97 ATPase, primary screen, biochemical. Transitional endoplasmic reticulum ATPase (Homo sapiens), P55072. recombinant p97 ATPase, Kinase-Glo ATP luminescence, 3 h. inhibition, % at 8 µM. 220,000 tested, 0.42% active. AID 1481, 2009; in the data active = inhibition above about 15%;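 also: 0% = DMSO vehicle and 100% = wells lacking enzyme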
Target sequence (P55072 whole entry, looked up): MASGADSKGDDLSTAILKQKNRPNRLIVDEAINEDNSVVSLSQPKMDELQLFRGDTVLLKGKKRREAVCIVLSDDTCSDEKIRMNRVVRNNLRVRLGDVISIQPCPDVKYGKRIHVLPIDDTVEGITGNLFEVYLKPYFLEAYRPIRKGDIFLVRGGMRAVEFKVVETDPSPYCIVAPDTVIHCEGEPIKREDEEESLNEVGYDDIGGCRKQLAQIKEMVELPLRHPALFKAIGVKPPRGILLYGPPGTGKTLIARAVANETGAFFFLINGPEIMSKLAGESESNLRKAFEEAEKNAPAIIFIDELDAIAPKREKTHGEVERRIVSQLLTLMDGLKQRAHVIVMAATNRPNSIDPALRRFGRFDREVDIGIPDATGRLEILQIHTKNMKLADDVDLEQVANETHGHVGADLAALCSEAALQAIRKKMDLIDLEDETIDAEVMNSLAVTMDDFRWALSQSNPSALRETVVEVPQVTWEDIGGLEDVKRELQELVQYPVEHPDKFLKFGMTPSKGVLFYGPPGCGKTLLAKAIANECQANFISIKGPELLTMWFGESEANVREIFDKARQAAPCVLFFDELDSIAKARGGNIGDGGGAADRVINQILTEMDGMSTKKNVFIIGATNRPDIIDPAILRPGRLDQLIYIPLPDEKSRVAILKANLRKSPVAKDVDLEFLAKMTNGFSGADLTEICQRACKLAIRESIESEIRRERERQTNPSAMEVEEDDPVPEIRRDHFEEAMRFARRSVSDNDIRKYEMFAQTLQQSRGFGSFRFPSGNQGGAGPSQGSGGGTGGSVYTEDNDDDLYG
Redox H2O2 prof – compounds producing H2O2 with reducing agent – biochemical, NIH compound library profiling, artefact control for MLSCN library redox annotation, primary screen | DTT-dependent redox cycling H2O2, phenol red/HRP absorbance; 100% = 100 µM peroxide control, 0% = buffer | activation, % at 10 µM | 200,000 tested, 0.03% active | AID 878, 2007;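 active = activation of at least 50% relative to the plate's high and low controls in the primary single-dose screen; inactive = activation below 50%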;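 also: compound incubated with DTT at 0.8 mM final as the reducing agent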
PKD1 inh – inhibitors of human PKD1 kinase, biochemical, fluorescence polarization; PKD1 kinase fluorescence polarization assay; 200,000 tested, 0.056% active; AID 797, 2007; inhibition, % (test concentration not listed); Serine/threonine-protein kinase D1 (Homo sapiens), Q15139; in the data active = inhibition above about 50%
KCC2 sec1 – KCC2 modulators in sodium-free buffer, confirmation, cell-based, HEK293 KCC2, thallium flux, secondary assay. shares compounds with KCC2 mod. normalised thallium flux (F/F0 slope) at 10 µM. 3,700 tested, 15% active. FluoZin2 fluorescence; active compounds read high. AID 1713, 2009;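 active = thallium flux slope above the same plate's solvent-only control mean plus 3 SD; inconclusive = the two replicate wells disagree; inactive = no significant difference from solvent-only control wells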
KCC2 bumet counter – thallium flux persisting under bumetanide in KCC2 cells, confirmation, counter-screen for KCC2 modulator project, cell-based, HEK293 KCC2, FluoZin2, secondary assay 3; normalized thallium flux at 10 µM; HEK293-KCC2 + bumetanide/ouabain; active compounds read high; shares compounds with KCC2 mod; AID 1714, 2009; 3,700 tested, 49% active;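 active = thallium entry rate above the same plate's blocked-transporter control wells by more than 3 SD; inconclusive = the two repeat wells disagree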;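 also: raw slope of fluorescence over initial fluorescence between 10 and 20 s after thallium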
KCC2 sec2 – KCC2 modulators without ouabain present, confirmation, cell-based, HEK293 KCC2, thallium flux, FluoZin2, secondary assay 2; shares compounds with KCC2 mod; 3,700 tested, 23% active; thallium flux FluoZin2 fluorescence; actives lie on both sides; F/F0 rise rate, 10–20 s post-thallium; normalized thallium flux at 10 µM;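 active = thallium flux slope more than 3 SD above or below the plate's solvent-only control mean, mostly below; inconclusive = the two repeat wells disagreed; inactive = no significant shift from solvent-only controls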;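 also: raw slope with 0.1% DMSO as baseline and bumetanide as block control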
HEK counter1 – thallium flux modulation in parental HEK cells, confirmation, counter-screen for KCC2 modulator project, cell-based, counterscreen 1; shares compounds with KCC2 mod; HEK293 parental cells, thallium flux FluoZin2, ouabain; baseline-ratio fluorescence slope, 10–20 s after thallium; thallium flux rate (normalised fluorescence) at 10 µM; 3,700 tested, 46% active; AID 1716, 2009;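 active = thallium flux rate significantly above the same plate's solvent-only control wells, beyond their mean plus 3 SD; inconclusive = the two replicate wells gave conflicting results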
KCC2 ouabain – KCC2 inhibitors and activators, ouabain retest, confirmation, HEK-KCC2 cells; 3,700 tested, 48% active; raw Tl+ flux slope (below DMSO = inhibition, above = activation) at 10 µM; HEK293-KCC2, thallium flux FluoZin2 fluorescence; bidirectional: low = inhibitor, high = activator; shares compounds with KCC2 mod;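 active = thallium flux slope beyond 3 SD from same-plate DMSO control mean in most replicates, usually higher, sometimes lower; inconclusive = repeat tests gave conflicting results; inactive = no significant difference from controls in most replicates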;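 also: slope of initial-normalized fluorescence between seconds 10 and 20 after thallium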
HEK293 Tl flux2 – native HEK Tl+ uptake effects, second counter-screen – HEK cells, counterscreen 2, counter-screen for KCC2 modulator project, confirmation; shares compounds with KCC2 mod; HEK293 parental, thallium flux FluoZin-2 fluorescence slope; thallium flux slope at 10 µM; 3,700 tested, 33% active; AID 1718, 2009;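 active = thallium flux slope above the same plate's solvent-control mean plus 3 SD in both duplicate wells; inconclusive = duplicate wells that disagreed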;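 also: run without ouabain in cells lacking the KCC2 cotransporter; slope of fluorescence scaled to its starting value between 10 and 20 s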
Numbers without * were called inactive; ? = inconclusive; / = no result shown. A selection: hits, their analogues and other compounds. The true share with any hit is near 3.4%.

SMILES	ROMK primary	Mdm2 ligase inh	KCC2 mod	p97 inhibitor	Redox H2O2 prof	PKD1 inh	KCC2 sec1	KCC2 bumet counter	KCC2 sec2	HEK counter1	KCC2 ouabain	HEK293 Tl flux2
O=C(O)CCc1cc(I)c(Oc2ccc(O)c(I)c2)c(I)c1	/	1.6	-4.09*	/	/	/	0.00703	?	0.0247*	0.00687	?	0.0103
S=c1[nH]nc(Nc2ccc(Cl)cc2)s1	/	-5.6	1.03	10.8	/	/	/	/	/	/	/	/
N#CC1=C(SCc2ccccc2)NC(=O)CC1c1ccc(O)cc1 (centres undefined)	-0.348	-25.1	-0.0908	-2.1	-0.7	-2.7	/	/	/	/	/	/
O=C(Nc1ccc2oc(-c3ccncc3)nc2c1)c1ccc2c(c1)OCCO2	/	/	-0.26	5.0	/	/	/	/	/	/	/	/
Cc1ccc(/C=N/n2c(-c3ccncc3)n[nH]c2=S)o1	0.574	-0.6	-0.0668	3.5	0.0	-4.0	/	/	/	/	/	/
Cc1cc(C)cc(NC(=O)c2oc3ccccc3c2COc2ccccc2)c1	0.0362	-16.1	-4.75*	-0.8	-0.4	-5.5	0.00845	0.00608	0.0312	0.00788	0.0184	0.0109
CCN(CC)CCn1c(=S)[nH]c2ccc(Br)cc2c1=O	-0.253	-98.8	17.4*	-0.1	-0.4	-3.6	0.0174	0.0171*	0.0312	0.0112*	0.0196	?
COC(=O)Cc1[nH]n(-c2nc3ccccc3s2)c(=O)c1C(C)=Nc1ccc(C)cc1	-0.13	-83.8	2.48	1.1	0.4	-0.2	/	/	/	/	/	/
CC(C)n1c(NCc2nc3ccccc3n2C)nc2ccccc21	/	20.0	/	2.5	-2.8	-7.4	0.00783	0.0057	0.0316	0.00703	0.0169	?
COC(=O)c1ccc(/C(O)=C(\C#N)c2nc3ccccc3s2)cc1	/	-9.9	-6.78*	2.2	-1.4	-0.6	0.008	0.00676	0.0341	0.00376	0.0135*	0.01
CCCn1c(SCC(=O)N2CCCCC2)nnc1-c1ccccn1	0.656	-5.9	0.874	0.2	-0.2	-5.1	/	/	/	/	/	/
N#Cc1c(-c2ccccc2Cl)cc(-c2ccccc2)[nH]c1=S	-0.0892	-13.9	17.1*	0.9	-2.0	-5.4	0.0152*	0.028*	0.0376	0.0225*	0.0348*	0.0135*
Clc1ccc2nc(C3CCN(Cc4nnnn4C4CCCCC4)CC3)[nH]c2c1	-2.18	-4.3	-4.43*	-5.2	0.6	5.8	0.00697	0.00614	0.0277	0.00653	?	0.0104
O=C(NCc1cccs1)C1CCN(C(=O)NCc2ccccc2)CC1	/	/	0.0868	3.1	0.5	-10.8	/	/	/	/	/	/
N/C(Cc1cccs1)=N\OC(=O)COc1ccccc1Cl	-0.816	-8.9	/	-1.6	-0.1	4.0	0.00817	0.00537	0.0319	?	0.0183	0.00931
O=C(Cn1cnc2c(nnn2Cc2ccc(Cl)cc2)c1=O)c1ccccc1	/	-16.5	-2.64	-4.9	0.0	-3.0	/	/	/	/	/	/
COc1cccc(C(=O)CSc2nnc(CNS(=O)(=O)c3ccc(C)cc3)n2C)c1	-0.361	-2.1	-4.16*	0.7	2.7	-1.4	0.00995	0.00715	0.0324	0.00841	0.0235	0.0114*
CC(C)CNC(=S)NC(=O)c1csc([N+](=O)[O-])c1	/	-9.1	30.7*	-7.5	/	/	?	0.0687*	0.0373	0.0206*	0.0365*	0.0146*
Cc1ccc(NC(=S)NC(NC(=O)c2ccco2)C(Cl)(Cl)Cl)cc1 (centres undefined)	-0.319	-12.6	8.16*	3.5	-0.1	-4.8	0.00739	0.00435	0.029	0.00794	0.0176	0.0106
O=[N+]([O-])c1cc(/C=N/NC(=S)Nc2ccccc2Cl)ccc1Cl	0.113	-20.5	7.76*	1.8	-1.2	1.8	0.00584	0.0149*	0.0348	0.0212*	0.0289*	0.0166*
CC(C)(C)NC(=O)C(=O)NNC(=O)c1ccccc1	/	12.6	3.69*	2.7	2.4	-3.9	0.0187*	0.034*	0.0351	0.0172*	0.0293	0.0118*
c1ccc(CCCNc2ncnc3nc[nH]c23)cc1	/	-24.4	-0.242	8.2	-0.3	-1.3	/	/	/	/	/	/
O=S(=O)(c1cccc2cccnc12)N1CCN(Cc2ccccc2)CC1	-0.153	-1.0	-3.06*	2.8	0.8	-7.1	0.00703	0.00464	0.0248*	0.00758	0.0172*	0.00964
COC(=O)c1ccc(C2/C(=C(\O)c3cccc(OC)c3)C(=O)C(=O)N2CCCN(C)C)cc1 (centres undefined)	0.509	0.0	0.36	0.7	0.1	-2.6	/	/	/	/	/	/
O=C(Nc1cccc(-c2cn3ccccc3n2)c1)c1cccc(Cl)c1	/	4.3	/	0.5	2.0	-4.9	/	/	/	/	/	/
C/C(=N\NC(=O)CNc1cccc(C(F)(F)F)c1)c1cccc(Br)c1	/	-6.7	5.45*	2.5	1.1	-2.4	0.0101	0.00637	0.0345	0.00741	0.0221	0.0107
CC(=O)c1sc(-c2ccc(F)cc2)cc1NS(=O)(=O)c1ccc(C)cc1	/	-8.0	9.96*	-10.6	/	/	0.0106	0.00642	0.0358	0.0077	0.0234	0.0104
